Results as given in ChEMBL document CHEMBL4680070, “A second generation of 1,2,4-oxadiazole derivatives with enhanced solubility for inhibition of 3-hydroxykynurenine transaminase (HKT) from Aedes aegypti” (RSC Med Chem, 2021).
Active and inactive are the calls of the source. The rule behind the calls is not given here.

Test system: not listed separately
Experiment: Inhibition of recombinant Aedes aegypti RecLab N-terminal Trx-fused/His6-tagged 3-hydroxykynurenine transaminase H360M mutant expressed in Escherichia coli Rosetta 2 (DE3) assessed as reduction in conversion of 3-hydroxy kynurenine to xanthurenic-acid using 3-D,L hydroxy kynurenine as substrate preincubated with PLP cofactor and enzyme and 30 mins later incubated with 3-D,L-HK and measured after 5 mins by microplate reader assay
Outline: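 Recombinant AeHKT (2 μg) in 200 mM HEPES/100 mM NaCl with 2 mM 3-D,L-HK, 2 mM sodium pyruvate and 40 μM PLP. Reaction ran 5 min at 50 °C and was stopped with 10 mM FeCl3 in 0.1 M HCl. The XA–Fe3+ complex was read at 570 nm, and XA was quantified against a calibration curve. Run in duplicate.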

| IC50 [µM] | Structure (SMILES) |
| --- | --- |
| 35 | COc1ccc(-c2noc(CCC(=O)O)n2)cc1 |
| 110 | O=C(O)CCCc1nc(-c2ccc(Br)cc2)no1 |
| 85 | O=C(O)CCc1nc(-c2cccc([N+](=O)[O-])c2)no1 |
| 76 | O=C(O)CCc1nc(-c2ccc([N+](=O)[O-])cc2)no1 |
| 85 | O=C(O)CCc1nc(-c2ccc(Cl)cc2)no1 |
| 54 | Cc1cccc(-c2noc(CCCC(=O)O)n2)c1 |
| 88 | Cc1ccc(-c2noc(CCCC(=O)O)n2)cc1 |
| 110 | Cc1cccc(-c2noc(CCC(=O)O)n2)c1 |
| 101 | COc1ccc(-c2noc(CCCC(=O)O)n2)cc1 |
| 63 | O=C(O)CCCc1nc(-c2cccc3ccccc23)no1 |
| 139 | O=C(O)CCc1nc(-c2ccccc2)no1 |
| 294 | O=C(O)CCCc1nc(-c2ccc(Cl)cc2)no1 |
| 124 | O=C(O)CCc1nc(-c2ccc(F)cc2)no1 |
| 87 | O=C(O)CCCc1nc(-c2ccc3c(c2)OCO3)no1 |
| 42 | O=C(O)CCc1nc(-c2ccc(C(F)(F)F)cc2)no1 |
| 84 | O=C(O)CCc1nc(-c2ccco2)no1 |
| 61 | O=C(O)CCc1nc(-c2cccc(Br)c2)no1 |
| 73 | Cc1ccc(-c2noc(CCC(=O)O)n2)cc1 |
| 42 | O=C(O)CCCc1nc(-c2ccc(I)cc2)no1 |
| 70 | O=C(O)CCCc1nc(-c2ccc(C(F)(F)F)cc2)no1 |
| 116 | O=C(O)CCc1nc(-c2ccccc2F)no1 |
| 83 | O=C(O)CCc1nc(-c2ccc3c(c2)OCO3)no1 |
| 339 | Cc1ccccc1-c1noc(CCC(=O)O)n1 |
| 77 | O=C(O)CCc1nc(-c2ccccc2Cl)no1 |
| 119 | O=C(O)CCc1nc(-c2ccc(Br)cc2)no1 |
| 64 | O=C(O)CCCc1nc(-c2ccc(Cl)c(Cl)c2)no1 |
| 157 | COc1cccc(-c2noc(CCC(=O)O)n2)c1 |
| 68 | O=C(O)CCc1nc(-c2cccs2)no1 |
| 72 | O=C(O)CCCc1nc(-c2ccccc2)no1 |
| 86 | O=C(O)CCc1nc(-c2ccc(Cl)c(Cl)c2)no1 |

Target: 3-hydroxykynurenine transaminase (Aedes aegypti) (UniProt Q0IG34)
Experiment: Competitive inhibition of Aedes aegypti 3-hydroxykynurenine transaminase at 300 uM using varying level of 3-D,L hydroxy kynurenine as substrate by Lineweaver-Burk plot analysis

3-hydroxykynurenine transaminase (Aedes aegypti), sequence (Q0IG34 whole entry): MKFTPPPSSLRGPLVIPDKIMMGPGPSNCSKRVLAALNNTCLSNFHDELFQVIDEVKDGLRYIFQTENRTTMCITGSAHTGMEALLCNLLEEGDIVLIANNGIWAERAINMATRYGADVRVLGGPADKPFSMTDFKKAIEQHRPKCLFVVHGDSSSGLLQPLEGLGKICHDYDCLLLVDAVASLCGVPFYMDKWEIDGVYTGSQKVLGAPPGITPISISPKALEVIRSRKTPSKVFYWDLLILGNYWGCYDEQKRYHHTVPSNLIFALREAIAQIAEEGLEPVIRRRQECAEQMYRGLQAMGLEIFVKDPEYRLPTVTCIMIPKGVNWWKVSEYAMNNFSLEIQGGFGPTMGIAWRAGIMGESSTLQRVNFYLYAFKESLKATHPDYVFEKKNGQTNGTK

| inhibition | Structure (SMILES) |
| --- | --- |
| Active | O=C(O)CCc1nc(-c2ccccc2)no1 |
